# Measurements published in ChEMBL document CHEMBL1275434, “In vitro evaluation of CBR-2092, a novel rifamycin-quinolone hybrid antibiotic: studies of the mode of action in Staphylococcus aureus” (Antimicrob Agents Chemother, 2008).
# Calls of active or inactive are those of the source. The calls are words filed in the database; no cut-off is given here.
# Key:
# Staphylococcus aureus [1] = assay: Antimicrobial activity against Staphylococcus aureus CB1952 harboring rpoB S486L, gyrA […], gyrA E88Q, gyrA G532S, parC S80F, parC E84L mutant genes selected after CBR-2092 exposure for 21 days; format: functional; conditions: CB1952, 504 h
# Staphylococcus aureus [2] = assay: Antimicrobial activity against Staphylococcus aureus CB1884; format: functional
# Staphylococcus aureus [3] = assay: Activity at Staphylococcus aureus wild-type GyrA
# Procedure, shortened: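 Recombinant S. aureus gyrase (wild-type GyrA with His-tagged GyrB; 250 U per μg). SDS/proteinase K stop. Gel quantitation of linear cleavage product gave CC50, the mean of two or more assays.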
# Staphylococcus aureus [4] = assay: Antimicrobial activity against Staphylococcus aureus CB370 harboring rifampin-resistant rpoB H481Y mutant gene by broth microdilution method; format: functional
# Procedure, shortened: (§1)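 CLSI broth microdilution MIC in cation-adjusted Mueller-Hinton (MHII) broth supplemented with 0.002% (vol/vol) polysorbate 80, included to limit compound loss to plastic surfaces.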
# Staphylococcus aureus [5] = assay: Antimicrobial activity against Staphylococcus aureus CB808 harboring quinolone-resistant parC S80F mutant gene by broth microdilution method; format: functional; procedure, shortened: as §1
# Staphylococcus aureus [6] = assay: Antimicrobial activity against rifampin-sensitive Staphylococcus aureus CB190 harboring rpoB D471G mutant gene by broth microdilution method; format: functional; procedure, shortened: as §1
# Staphylococcus aureus [7] = assay: Antimicrobial activity against rifampin-sensitive Staphylococcus aureus CB190 harboring rpoB E473 mutant gene by broth microdilution method; format: functional; procedure, shortened: as §1
# Staphylococcus aureus [8] = assay: Activity at Staphylococcus aureus DNA topoisomerase 4 subunit ParC S80F mutant
# Staphylococcus aureus [9] = assay: Inhibition of DNA synthesis in rifamycin-resistant Staphylococcus aureus CB370 harboring rpoB H481Y mutant gene assessed as decrease in [methyl-3H]thymidine incorporation at 2 ug/ml; format: functional, organism-based
# Procedure, shortened: (§2)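 Macromolecular synthesis time course in S. aureus, measuring incorporation of [methyl-3H]thymidine (DNA), [5,6-3H]uridine (RNA) or [2,3-3H]D-alanine (cell wall). At each time point, incorporation is expressed as percent of the DMSO-treated control culture. Incorporation at time zero is set to 100%.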
# Staphylococcus aureus [10] = assay: Antimicrobial activity against rifampin-sensitive Staphylococcus aureus CB190 harboring rpoB Q468K mutant gene by broth microdilution method; format: functional; procedure, shortened: as §1
# Staphylococcus aureus [11] = assay: Antimicrobial activity against rifampin-sensitive Staphylococcus aureus CB190 harboring rpoB H481N mutant gene by broth microdilution method; format: functional; procedure, shortened: as §1
# Staphylococcus aureus [12] = assay: Inhibition of RNA synthesis in Staphylococcus aureus CB190 assessed as decrease in [5,6-3H]uridine incorporation at 2 ug/ml; format: functional, organism-based
# Staphylococcus aureus [13] = assay: Antimicrobial activity against rifampin-sensitive Staphylococcus aureus CB190 harboring rpoB H472 mutant gene by broth microdilution method; format: functional; procedure, shortened: as §1
# Staphylococcus aureus [14] = assay: Antimicrobial activity against rifampin-sensitive Staphylococcus aureus CB190 harboring rpo BH481D mutant gene by broth microdilution method; format: functional; procedure, shortened: as §1
# Staphylococcus aureus [15] = assay: Inhibition of DNA synthesis in Staphylococcus aureus CB190 assessed as decrease in [methyl-3H]thymidine incorporation at 2 ug/ml; format: functional, organism-based
# Staphylococcus aureus [16] = assay: Inhibition of cell wall synthesis in Staphylococcus aureus CB190 assessed as decrease in [2,3-3H]D-alanine incorporation at 2 ug/ml; format: functional, organism-based
# Staphylococcus aureus [17] = assay: Antimicrobial activity against Staphylococcus aureus CB1954 harboring rpoB H481Y, gyrA S84L, K809 deficient gyrA, parC S80F, parC A523D mutant genes selected after CBR-2092 exposure for 7 days; format: functional; conditions: CB1954, 168 h; procedure, shortened: as §1
# Staphylococcus aureus [18] = assay: Antimicrobial activity against rifampin-sensitive Staphylococcus aureus CB190 harboring rpoB N474K mutant gene by broth microdilution method; format: functional; procedure, shortened: as §1
# Staphylococcus aureus [19] = assay: Inhibition of RNA synthesis in quinolone-resistant Staphylococcus aureus CB814 harboring gyrA S84L and parC S80F mutant genes assessed as [5,6-3H]uridine incorporation at 2 ug/ml; format: functional, organism-based; procedure, shortened: as §2
# [20] = tested on: DNA gyrase subunit A (Staphylococcus aureus), P20831 [S84L]; assay: Activity at Staphylococcus aureus wild-type GyrA S84L mutant
# Staphylococcus aureus [21] = assay: Antimicrobial activity against rifampin-sensitive Staphylococcus aureus CB190 by broth microdilution method; format: functional; procedure, shortened: as §1
# Staphylococcus aureus [22] = assay: Antimicrobial activity against rifampin-sensitive Staphylococcus aureus CB190 harboring rpoB Q468L mutant gene by broth microdilution method; format: functional; procedure, shortened: as §1
# Staphylococcus aureus [23] = assay: Antimicrobial activity against Staphylococcus aureus CB809 harboring rpoB H481Y and parC S80F mutant genes by broth microdilution method
# Staphylococcus aureus [24] = assay: Antimicrobial activity against rifampin-sensitive Staphylococcus aureus CB190 harboring rpoB D471Y mutant gene by broth microdilution method; format: functional; procedure, shortened: as §1
# Staphylococcus aureus [25] = assay: Activity at Staphylococcus aureus wild-type DNA topoisomerase 4 subunit ParC
# Procedure, shortened: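 Recombinant S. aureus topoisomerase IV (wild-type ParC with ParE; specific activity 25 to 30 U per μg). Stopped with SDS/proteinase K. Linear DNA quantified on gel; CC50 is the mean of two or more assays.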
# Staphylococcus aureus [26] = assay: Antimicrobial activity against rifampin-sensitive Staphylococcus aureus CB190 harboring rpoB H481Y mutant gene by broth microdilution method; format: functional; procedure, shortened: as §1
# Staphylococcus aureus [27] = assay: Antimicrobial activity against Staphylococcus aureus CB190 by broth microdilution method; format: functional
# Staphylococcus aureus [28] = assay: Inhibition of protein synthesis in quinolone-resistant Staphylococcus aureus CB814 harboring gyrA S84L and parC S80F mutant genes assessed as L-[3,4,5-3H]leucine incorporation at 2 ug/ml; format: functional, organism-based
# Procedure, shortened: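 Time-course radiolabel incorporation in S. aureus cultures with test agent. Precursors: [methyl-3H]thymidine (DNA), [5,6-3H]uridine (RNA), L-[3,4,5-3H]leucine (protein), [2,3-3H]D-alanine (cell wall). At each time point, incorporation with agent is expressed relative to the DMSO-treated control culture as percent incorporation. Time-zero incorporation is set to 100%.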
# Staphylococcus aureus [29] = assay: Antimicrobial activity against Staphylococcus aureus CB811 harboring quinolone-resistant gyrA S84L mutant gene by broth microdilution method; format: functional; procedure, shortened: as §1
# Staphylococcus aureus [30] = assay: Antimicrobial activity against Staphylococcus aureus CB370 harboring rpoB H481Y mutant gene; format: functional
# Staphylococcus aureus [31] = assay: Antimicrobial activity against Staphylococcus aureus CB1887 harboring rpoB R484H, L520 deficient gyrA, […], R236 duplicated parC and parC H103Y mutant genes selected after ABT-719 exposure for 20 days; format: functional; conditions: CB1887, 480 h
# Staphylococcus aureus [32] = assay: Antimicrobial activity against rifampin-sensitive Staphylococcus aureus CB190 harboring rpoB A477V mutant gene by broth microdilution method; format: functional; procedure, shortened: as §1
# Staphylococcus aureus [33] = assay: Inhibition of cell wall synthesis in quinolone-resistant Staphylococcus aureus CB814 harboring gyrA S84L and parC S80F mutant genes assessed as [2,3-3H]D-alanine incorporation at 2 ug/ml; format: functional, organism-based; procedure, shortened: as §2
# Staphylococcus aureus [34] = assay: Antimicrobial activity against Staphylococcus aureus CB1953 harboring rpoB H481Y, gyrA S84L, gyrA V598I, parC S80F, parC R570H mutant genes selected after CBR-2092 exposure for 7 days; format: functional; conditions: CB1953, 168 h
# Staphylococcus aureus [35] = assay: Inhibition of DNA synthesis in quinolone-resistant Staphylococcus aureus CB814 harboring gyrA S84L and parC S80F mutant genes assessed as [methyl-3H]thymidine incorporation at 2 ug/ml; format: functional, organism-based; procedure, shortened: as §2
# Staphylococcus aureus [36] = assay: Antimicrobial activity against Staphylococcus aureus CB1947 harboring rpoB H481Y, gyrA S84L, E697 deficient gyrA, parC G167V mutant genes selected after CBR-2092 exposure for 20 days; conditions: CB1947, 480 h
# Staphylococcus aureus [37] = assay: Inhibition of protein synthesis in Staphylococcus aureus CB190 assessed as decrease in L-[3,4,5-3H]leucine incorporation at 2 ug/ml; format: functional, organism-based
# Staphylococcus aureus [38] = assay: Antimicrobial activity against Staphylococcus aureus CB812 harboring rpo B H481Y and gyrA S84L mutant genes by broth microdilution method; format: functional; procedure, shortened: as §1
smiles,measurement,setting,value
O=C(O)c1cn(C2CC2)c2cc(N3CCNCC3)c(F)cc2c1=O [CIPROFLOXACIN],MIC,Staphylococcus aureus [1],64 µg/mL
same,MIC,Staphylococcus aureus [2],8 µg/mL
same,CC50,Staphylococcus aureus [3],4.6 µM
same,MIC,Staphylococcus aureus [4],0.25 µg/mL
same,MIC,Staphylococcus aureus [5],2 µg/mL
same,MIC,Staphylococcus aureus [6],0.25 µg/mL
same,MIC,Staphylococcus aureus [7],0.25 µg/mL
same,CC50,Staphylococcus aureus [8],31 µM
same,Activity,Staphylococcus aureus [9],Active
same,MIC,Staphylococcus aureus [10],0.25 µg/mL
same,MIC,Staphylococcus aureus [11],0.25 µg/mL
same,Activity,Staphylococcus aureus [12],Active
same,MIC,Staphylococcus aureus [13],0.25 µg/mL
same,MIC,Staphylococcus aureus [14],0.25 µg/mL
same,Activity,Staphylococcus aureus [15],Active
same,Activity,Staphylococcus aureus [16],Active
same,MIC,Staphylococcus aureus [17],64 µg/mL
same,MIC,Staphylococcus aureus [18],0.25 µg/mL
same,Activity,Staphylococcus aureus [19],inactive
same,CC50,[20],> 150 µM
same,MIC,Staphylococcus aureus [21],0.25 µg/mL
same,MIC,Staphylococcus aureus [22],0.25 µg/mL
same,MIC,Staphylococcus aureus [23],2 µg/mL
same,MIC,Staphylococcus aureus [24],0.5 µg/mL
same,CC50,Staphylococcus aureus [25],0.4 µM
same,MIC,Staphylococcus aureus [26],0.25 µg/mL
same,MIC,Staphylococcus aureus [27],0.25 µg/mL
same,Activity,Staphylococcus aureus [28],inactive
same,MIC,Staphylococcus aureus [29],0.25 µg/mL
same,MIC,Staphylococcus aureus [30],0.25 µg/mL
same,MIC,Staphylococcus aureus [31],64 µg/mL
same,MIC,Staphylococcus aureus [32],0.25 µg/mL
same,Activity,Staphylococcus aureus [33],inactive
same,MIC,Staphylococcus aureus [34],64 µg/mL
same,Activity,Staphylococcus aureus [35],inactive
same,MIC,Staphylococcus aureus [36],2 µg/mL
same,Activity,Staphylococcus aureus [37],Active
same,MIC,Staphylococcus aureus [38],0.25 µg/mL
